Laboratory results as given in PMC10864842 (Saudi Pharmaceutical Journal : SPJ, 2024).
Several values for one entry are separate records, joined by “and”; a condition that tells them apart may be missing. Identical values can stand only once. Like-named read-outs stand apart in the source and are kept apart here.

What was measured:
KSP ATPase [1] = biological target: T1, KSP ATPase (Homo sapiens, UniProt P52732); assay: Microtubule-activated KSP ATPase end-point assay; assay type: biochemical; settings: read-out: KSP ATPase inhibition [%]
T1 sequence (P52732 1-1056): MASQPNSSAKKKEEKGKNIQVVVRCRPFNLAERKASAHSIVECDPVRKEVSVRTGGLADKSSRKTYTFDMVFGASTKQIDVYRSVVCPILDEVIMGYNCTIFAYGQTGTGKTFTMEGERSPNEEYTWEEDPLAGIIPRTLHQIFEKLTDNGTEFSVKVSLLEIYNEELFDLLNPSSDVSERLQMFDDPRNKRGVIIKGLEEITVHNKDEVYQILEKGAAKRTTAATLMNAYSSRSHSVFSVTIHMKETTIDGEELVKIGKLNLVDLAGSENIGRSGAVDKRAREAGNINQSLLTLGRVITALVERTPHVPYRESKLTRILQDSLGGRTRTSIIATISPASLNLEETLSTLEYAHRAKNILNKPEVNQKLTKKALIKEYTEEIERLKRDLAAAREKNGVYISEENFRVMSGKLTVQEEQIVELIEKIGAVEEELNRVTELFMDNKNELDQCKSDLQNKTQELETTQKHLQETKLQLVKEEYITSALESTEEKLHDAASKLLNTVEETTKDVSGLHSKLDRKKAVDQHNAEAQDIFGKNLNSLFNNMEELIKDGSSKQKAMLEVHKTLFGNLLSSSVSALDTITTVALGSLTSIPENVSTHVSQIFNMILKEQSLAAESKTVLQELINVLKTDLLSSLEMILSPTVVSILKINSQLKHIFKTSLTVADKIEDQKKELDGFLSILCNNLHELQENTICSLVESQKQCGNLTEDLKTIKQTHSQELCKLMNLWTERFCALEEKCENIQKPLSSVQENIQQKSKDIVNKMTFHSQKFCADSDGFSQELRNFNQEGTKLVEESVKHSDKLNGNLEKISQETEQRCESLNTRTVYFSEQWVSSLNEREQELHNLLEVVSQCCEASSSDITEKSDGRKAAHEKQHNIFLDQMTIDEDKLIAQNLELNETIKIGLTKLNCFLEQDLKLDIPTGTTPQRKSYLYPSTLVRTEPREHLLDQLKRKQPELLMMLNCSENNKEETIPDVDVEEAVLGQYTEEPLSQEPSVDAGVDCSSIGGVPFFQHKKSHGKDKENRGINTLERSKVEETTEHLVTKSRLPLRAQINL

KSP ATPase [2] = biological target: T1, KSP ATPase; assay: Microtubule-activated KSP ATPase kinetic assay; assay type: biochemical
PI3Kδ = PI3Kδ (Homo sapiens, UniProt O00329); assay: PI3Kδ inhibition assay; assay type: biochemical
Sequence of PI3Kδ (O00329 whole entry): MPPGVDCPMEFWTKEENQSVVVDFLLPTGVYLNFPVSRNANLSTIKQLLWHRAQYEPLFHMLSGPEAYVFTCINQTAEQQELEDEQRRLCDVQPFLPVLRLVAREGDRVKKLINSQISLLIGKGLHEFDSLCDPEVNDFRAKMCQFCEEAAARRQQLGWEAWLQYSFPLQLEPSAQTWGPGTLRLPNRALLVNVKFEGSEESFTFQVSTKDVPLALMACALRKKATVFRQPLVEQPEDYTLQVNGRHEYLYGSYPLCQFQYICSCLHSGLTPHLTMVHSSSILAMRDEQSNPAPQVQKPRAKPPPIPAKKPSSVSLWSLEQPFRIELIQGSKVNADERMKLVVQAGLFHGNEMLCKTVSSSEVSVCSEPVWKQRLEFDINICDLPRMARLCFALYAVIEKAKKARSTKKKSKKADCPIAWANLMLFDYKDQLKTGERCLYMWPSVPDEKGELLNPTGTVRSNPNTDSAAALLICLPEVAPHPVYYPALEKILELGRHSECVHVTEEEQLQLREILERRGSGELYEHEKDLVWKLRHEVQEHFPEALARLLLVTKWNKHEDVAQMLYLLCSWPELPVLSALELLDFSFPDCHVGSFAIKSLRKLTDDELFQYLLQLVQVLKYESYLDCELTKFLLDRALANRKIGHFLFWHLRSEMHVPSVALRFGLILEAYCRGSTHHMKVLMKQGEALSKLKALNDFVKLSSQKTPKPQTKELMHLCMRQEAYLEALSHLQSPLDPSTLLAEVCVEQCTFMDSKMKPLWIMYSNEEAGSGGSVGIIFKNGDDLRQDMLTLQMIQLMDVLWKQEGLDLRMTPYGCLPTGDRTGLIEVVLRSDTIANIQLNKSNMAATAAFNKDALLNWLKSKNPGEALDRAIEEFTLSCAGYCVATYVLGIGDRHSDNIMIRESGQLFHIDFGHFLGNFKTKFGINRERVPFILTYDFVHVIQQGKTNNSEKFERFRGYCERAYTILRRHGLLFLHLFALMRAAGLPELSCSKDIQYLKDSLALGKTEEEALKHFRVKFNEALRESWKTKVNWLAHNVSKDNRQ
Sequence of PI3Kδ (P27986 whole entry partner): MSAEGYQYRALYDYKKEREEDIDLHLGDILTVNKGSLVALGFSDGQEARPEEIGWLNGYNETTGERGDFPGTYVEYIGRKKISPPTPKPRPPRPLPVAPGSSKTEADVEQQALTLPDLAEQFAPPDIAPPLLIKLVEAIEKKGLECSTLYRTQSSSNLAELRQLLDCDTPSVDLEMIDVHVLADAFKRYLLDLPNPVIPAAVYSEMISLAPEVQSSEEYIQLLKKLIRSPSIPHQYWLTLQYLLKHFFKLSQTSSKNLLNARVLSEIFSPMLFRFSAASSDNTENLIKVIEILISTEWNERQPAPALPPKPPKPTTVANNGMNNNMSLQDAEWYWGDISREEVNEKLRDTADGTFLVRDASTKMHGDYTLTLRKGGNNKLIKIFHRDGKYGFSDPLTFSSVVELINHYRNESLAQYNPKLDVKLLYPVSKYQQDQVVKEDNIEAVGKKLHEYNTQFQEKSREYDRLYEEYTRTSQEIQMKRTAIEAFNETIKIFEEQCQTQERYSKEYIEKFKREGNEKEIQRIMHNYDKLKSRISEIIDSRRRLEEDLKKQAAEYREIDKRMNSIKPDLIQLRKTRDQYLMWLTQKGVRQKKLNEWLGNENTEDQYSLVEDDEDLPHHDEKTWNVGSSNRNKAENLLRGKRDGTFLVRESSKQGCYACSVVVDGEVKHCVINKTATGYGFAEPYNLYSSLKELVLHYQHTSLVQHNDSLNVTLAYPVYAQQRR

[3] = system: MDA-MB-231 breast cancer cells; assay: MTT assay on MDA-MB-231 cells; assay type: cell-based; settings: Homo sapiens
Method in brief: (§1)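 Cells kept in DMEM with 10% (v/v) FBS and 1% (v/v) streptomycin/penicillin at 37 °C and 5% CO2. About 10^4 cells/ml were seeded and grown for 24 h. Test compounds in DMSO were added at 6.25, 12.5, 25, 50 and 100 µg/ml for 24 and 48 h. Medium was replaced with 5 mg/mL MTT for 3–4 h. Formazan was dissolved in acidified isopropanol and read at 630 nm. Viability is expressed as % of untreated cells.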

[4] = MTT assay on oral epithelial normal cells; assay type: cell-based
Method in brief: as §1

MDA-MB-231 cells [5] = assay: Morphological study by inverted microscope; assay type: cell-based; settings: 48 h
Method in brief: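 MDA-MB-231 cells were grown in DMEM with 10% FBS and 1% streptomycin/penicillin at 37 °C, 5% CO2. They were treated with varying concentrations of test compound for 48 h and examined by inverted light microscopy. Phenotypic changes were scored as cell shrinkage, apoptotic body formation and membrane blebbing.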

MDA-MB-231 cells [6] = assay: Annexin V-FITC/PI flow cytometry; assay type: cell-based; settings: MDA-MB-231, Annexin V-FITC & PI, post-treatment
Method in brief: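 MDA-MB-231 cells were kept in DMEM with 10% FBS and 1% streptomycin/penicillin at 37 °C under 5% CO2. Cells were treated with the test compound for 48 h, with doxorubicin as the standard and untreated cells for comparison. Cells were then harvested, rinsed, suspended in PBS, stained with Annexin V-FITC/PI and held 20 min in the dark before flow cytometry. Early apoptosis was Annexin V+/PI−; late apoptosis was Annexin V+/PI+.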

MDA-MB-231 cells [7] = assay: DNA fragmentation by gel electrophoresis; assay type: cell-based; settings: post-treatment
Method in brief: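 MDA-MB-231 cells kept in DMEM with 10% FBS and 1% streptomycin/penicillin at 37 °C, 5% CO2. Genomic DNA was extracted with a commercial kit from cells before and after test compound treatment, and its quality was checked by nanodrop. DNA plus 1X loading dye was run on agarose gel, viewed under a UV transilluminator and imaged on a gel documentation system. Doxorubicin served as reference.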

MDA-MB-231 cells [8] = assay: qRT-PCR relative gene expression of P53, BAX and BCL-2; assay type: cell-based; settings: MDA-MB-231, 48 h
Method in brief: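 RNA was extracted from cells after 48 h of treatment with test compound, and its purity was checked by nanodrop. P53, BAX and BCL-2 expression was normalised to β-actin as the housekeeping gene. Treated and untreated cells were compared by ANOVA.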

- inhibition at 2 µM (KSP ATPase [1]): 93.3 ± 2.1%
- IC50 (KSP ATPase [2]): 0.0684 µM
- IC50 (PI3Kδ): 0.0454 ± 0.00205 µM
- IC50 ([3]; MDA-MB-231, 24 h, read-out: IC50 after 24 h (µM)): 21.5 µM
- IC50 ([3]; MDA-MB-231, 24 h, read-out: IC50 after 24 h in µg/mL): 8.94 ± 0.08 µg/mL
- IC50 ([3]; MDA-MB-231, 48 h, read-out: IC50 after 48 h (µM)): 9.97 µM
- IC50 ([3]; MDA-MB-231, 48 h, read-out: IC50 after 48 h in µg/mL): 4.14 ± 0.11 µg/mL
- IC50 at 48 h [4]: 92.1 µg/mL and 222 µM
Compound: O=c1c2cc(Cl)ccc2nc(SCc2ccc(F)cc2)n1-c1ccc(F)cc1 [Compound 3e, 6-Chloro-2-((4-fluorobenzyl)thio)-3-(4-fluorophenyl)quinazolin-4(3H)-one]
- Morphological changes of treated cells (MDA-MB-231 cells [5]): cell shrinkage, apoptotic bodies formation, and membrane blebbing
- Number of cells in the early and late apoptosis versus untreated cells (MDA-MB-231 cells [6]): significant increase
- DNA fragmentation (MDA-MB-231 cells [7]): internucleosomal fragmentation was noticed
- Relative gene expression of BAX (MDA-MB-231 cells [8]): significant overexpression
- Relative gene expression of BCL-2 (MDA-MB-231 cells [8]): downregulation
- Relative gene expression of P53 (MDA-MB-231 cells [8]): significant overexpression
